Calls of active or inactive are those of the source.
Legend:
Aspergillus niger [1] = assay: Antifungal activity against Aspergillus niger JvD1.1 at 104.2 ug/mL by microtiter plate; type: functional, organism-based
Outline: (§1)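 Reporter conidia (2×10^4 per well) were pre-grown 6 h at 37 °C in 2× CM in glass-bottom plates. An equal volume of a 2-fold dilution series (seven concentrations) was added, then 3 h at 30 °C. Medium was discarded and adherent germlings imaged. Growth inhibition was scored 0/1/2 from hyphal length.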

Aspergillus niger [2] = assay: Induction of GFP tagged PagsA expression in Aspergillus niger JvD1.1 at 104.2 ug/mL by fluorescence microscopy; type: functional, organism-based
Outline: (§2)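 agsA promoter-GFP reporters, cytoplasmic (JvD1.1) or nuclear H2B-targeted (RD6.47). Germlings pre-grown 6 h at 37 °C in 2× CM, exposed 3 h at 30 °C to seven 2-fold dilutions. GFP levels were scored by fluorescence microscopy as 0 (basal), 1 (intermediate) or 2 (high). Controls: gpdA-H2B-GFP strain MA26.1 (positive), N402 (negative).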

Aspergillus niger [3] = assay: Induction of GFP tagged PagsA-H2B expression in Aspergillus niger RD6.47 at 104.2 ug/mL by fluorescence microscopy; type: functional, organism-based; outline: as §2
Aspergillus niger [4] = assay: Antifungal activity against Aspergillus niger RD6.47 at 104.2 ug/mL by microtiter plate; type: functional, organism-based; outline: as §1
Aspergillus niger [5] = assay: Effect on morphological changes in Aspergillus niger N402 germlings assessed as tip swelling at 5 ug/mL after 5 hrs; type: functional, organism-based
Aspergillus niger [6] = assay: Induction of GFP tagged PagsA expression in Aspergillus niger JvD1.1 by fluorescence microscopy; type: functional, organism-based
Outline: (§3)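 Conidia of the agsA-promoter GFP reporters (2×10^4 per well, 2× CM) germinated 6 h at 37 °C, then were exposed 3 h at 30 °C to seven 2-fold serial dilutions. GFP in adherent germlings was read by fluorescence microscopy and scored 0 (basal), 1 (intermediate) or 2 (high). Positive control was a PgpdA-H2B-GFP strain; N402 was the negative control.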

Aspergillus niger [7] = assay: Induction of gnaA gene expression in Aspergillus niger by microarray analysis relative to control; type: functional
Outline: (§4)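 A. niger N402 conidia (5×10^9) grown in 5 L fermentation medium in a bioreactor at 37 °C, pH 3, 250 rpm. Drug in distilled H2O or H2O alone added at 5 h; mycelium harvested by filtration 1 h later and frozen in liquid nitrogen. cRNA hybridized to Affymetrix A. niger GeneChips, two independent bioreactor runs per condition; normalized, ≥1.5-fold change at p 0.05 cutoff.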

Aspergillus niger [8] = assay: Effect on increase sub apical branching in Aspergillus niger N402 germlings assessed as branching index at 5 ng/mL after 5 hrs; type: functional
Outline: (§5)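 N402 conidia (5×10^5) were germinated 5 h at 37 °C on coverslips in 5 ml liquid MM plus 0.003% yeast extract. Compound was added (water for controls) and culture continued 1 h at 37 °C. At least 50 adherent germlings were scored microscopically as branched or unbranched; branching index = branched/(branched + unbranched).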

Aspergillus niger [9] = assay: Induction of crhC gene expression in Aspergillus niger by microarray analysis relative to control; type: functional; outline: as §4
Aspergillus niger [10] = assay: Effect on morphological changes in Aspergillus niger N402 germlings assessed as germ tube elongation and branching at 5 ng/mL after 5 hrs; type: functional, organism-based
Outline: (§6)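 Compound or water control was added, then 1 h more at 37 °C. Adherent germlings were scored by microscopy, at least 50 per sample, as branched or unbranched. Branching index = branched/total germlings.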

Aspergillus niger [11] = assay: Induction of GFP tagged PagsA-H2B expression in Aspergillus niger RD6.47 at 25.6 ug/mL by fluorescence microscopy; type: functional, organism-based; outline: as §3
Aspergillus niger [12] = assay: Effect on morphological changes in Aspergillus niger N402 germlings assessed as germ tube elongation and branching at 5 ug/mL after 5 hrs; type: functional, organism-based; outline: as §6
Aspergillus niger [13] = assay: Induction of agsA expression in Aspergillus niger N402 germlings; type: functional, organism-based
Outline: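 RNA from 1 h-treated N402 bioreactor germlings (5 h pre-growth, FM pH 3, 37 °C) was hybridised to A. niger Affymetrix arrays, biological duplicate. Data were normalised; differential expression was taken as at least 1.5-fold change with p cutoff 0.05. Northern blots on the same RNA were used for validation.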

Aspergillus niger [14] = assay: Effect on morphological changes in Aspergillus niger JvD1.1 assessed as tip swelling; type: functional, organism-based
Aspergillus niger [15] = assay: Induction of gfaA gene expression in Aspergillus niger by microarray analysis relative to control; type: functional; outline: as §4
Aspergillus niger [16] = assay: Induction of gelA gene expression in Aspergillus niger by microarray analysis relative to control; type: functional; outline: as §4
Aspergillus niger [17] = assay: Antifungal activity against Aspergillus niger RD6.47 by microtiter plate; type: functional, organism-based
Outline: (§7)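 Reporter germlings (cytoplasmic PagsA-GFP JvD1.1 or nuclear PagsA-H2B-GFP RD6.47), 2×10^4 conidia per well in 2× CM, pre-grown 6 h at 37 °C. A 2-fold dilution series (seven concentrations) was then added and plates were held 3 h at 30 °C. Adherent germlings were imaged, and growth inhibition was scored 0/1/2 from hyphal length.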

Aspergillus niger [18] = assay: Induction of srgA gene expression in Aspergillus niger by microarray analysis relative to control; type: functional; outline: as §4
Aspergillus niger [19] = assay: Induction of lplB gene expression in Aspergillus niger by microarray analysis relative to control; type: functional; outline: as §4
Aspergillus niger [20] = assay: Induction of ugpA gene expression in Aspergillus niger by microarray analysis relative to control; type: functional; outline: as §4
Aspergillus niger [21] = assay: Induction of GFP tagged PagsA-H2B expression in Aspergillus niger RD6.47 by fluorescence microscopy; type: functional, organism-based; outline: as §3
Aspergillus niger [22] = assay: Effect on morphological changes in Aspergillus niger N402 germlings assessed as increase in germ tube; type: functional, organism-based
Outline: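 Bioreactor: 5×10^9 N402 conidia in 5 l fermentation medium, pH 3 controlled, 37 °C, 250 rpm. Compound in water (or water alone) added at 5 h, then 1 h further cultivation. At least 200 germlings per run were counted for germ tubes per germling and subapical branches. Mean ± S.D. from two independent runs.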

Aspergillus niger [23] = assay: Induction of agtA gene expression in Aspergillus niger by microarray analysis relative to control; type: functional; outline: as §4
Aspergillus niger [24] = assay: Induction of GFP tagged PagsA expression in Aspergillus niger JvD1.1 at 25.6 ug/mL by fluorescence microscopy; type: functional, organism-based; outline: as §3
Aspergillus niger [25] = assay: Induction of dpmA gene expression in Aspergillus niger by microarray analysis relative to control; type: functional; outline: as §4
Aspergillus niger [26] = assay: Induction of dfgC gene expression in Aspergillus niger by microarray analysis relative to control; type: functional; outline: as §4
Aspergillus niger [27] = assay: Antifungal activity against Aspergillus niger RD6.47 at 25.6 ug/mL by microtiter plate; type: functional, organism-based; outline: as §7
Aspergillus niger [28] = assay: Induction of rhoB gene expression in Aspergillus niger by microarray analysis relative to control; type: functional; outline: as §4
Aspergillus niger [29] = assay: Antifungal activity against Aspergillus niger JvD1.1 by microtiter plate; type: functional, organism-based; outline: as §7
Aspergillus niger [30] = assay: Effect on morphological changes in Aspergillus niger N402 germlings assessed as tip swelling at 0.9 ug/mL after 5 hrs; type: functional, organism-based
Aspergillus niger [31] = assay: Effect on morphological changes in Aspergillus niger N402 germlings assessed as branching index at 50 ng/mL; type: functional; outline: as §5
Aspergillus niger [32] = assay: Effect on morphological changes in Aspergillus niger N402 germlings assessed as germ tube elongation and branching at 0.9 ug/mL after 5 hrs; type: functional, organism-based; outline: as §6
Aspergillus niger [33] = assay: Effect on morphological changes in Aspergillus niger N402 germlings assessed as tip swelling at 5 ng/mL after 5 hrs; type: functional, organism-based
Aspergillus niger [34] = assay: Upregulation of agtA gene expression in Aspergillus niger relative to control; type: functional, organism-based
Outline: (§8)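 N402 conidia (5×10^9) were grown in 5 l fermentation medium, pH 3, 37 °C, 250 rpm in a bioreactor. After 5 h compound was added (water for controls); mycelium was harvested 1 h later. RNA was hybridized to A. niger Affymetrix GeneChips from two independent bioreactor runs. Genes with ≥1.5-fold change at p < 0.05 after normalization were counted as differentially expressed.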

Aspergillus niger [35] = assay: Induction of rapA gene expression in Aspergillus niger by microarray analysis relative to control; type: functional; outline: as §4
Aspergillus niger [36] = assay: Induction of gfaB gene expression in Aspergillus niger by microarray analysis relative to control; type: functional; outline: as §4
Aspergillus niger [37] = assay: Induction of crhB gene expression in Aspergillus niger by microarray analysis relative to control; type: functional; outline: as §4
Aspergillus niger [38] = assay: Induction of pgmB gene expression in Aspergillus niger by microarray analysis relative to control; type: functional; outline: as §4
Aspergillus niger [39] = assay: Antifungal activity against Aspergillus niger JvD1.1 at 25.6 ug/mL by microtiter plate; type: functional, organism-based; outline: as §7
Aspergillus niger [40] = assay: Upregulation of Rho2-GTPase gene expression in Aspergillus niger relative to control; type: functional, organism-based; outline: as §8
Aspergillus niger [41] = assay: Induction of chsB gene expression in Aspergillus niger by microarray analysis relative to control; type: functional; outline: as §4
Aspergillus niger [42] = assay: Effect on morphological changes in Aspergillus niger RD6.47 assessed as tip swelling; type: functional, organism-based
Aspergillus niger [43] = assay: Induction of bgtB gene expression in Aspergillus niger by microarray analysis relative to control; type: functional; outline: as §4
Aspergillus niger [44] = assay: Induction of dppA gene expression in Aspergillus niger by microarray analysis relative to control; type: functional; outline: as §4
Aspergillus niger [45] = assay: Induction of mkkA gene expression in Aspergillus niger by microarray analysis relative to control; type: functional; outline: as §4
Aspergillus niger [46] = assay: Induction of hocA gene expression in Aspergillus niger by microarray analysis relative to control; type: functional; outline: as §4

CCCCNC(=O)n1c(NC(=O)OC)nc2ccccc21
Activity (Aspergillus niger [1]): Active | Activity (Aspergillus niger [2]): inactive | Activity (Aspergillus niger [3]): inactive | Activity (Aspergillus niger [4]): Active

N#Cc1c[nH]cc1-c1cccc2c1OC(F)(F)O2
Activity (Aspergillus niger [1]): Active | Activity (Aspergillus niger [2]): Active | Activity (Aspergillus niger [3]): Active | Activity (Aspergillus niger [4]): Active

CCCN(CC)CC1COC2(CCC(C(C)(C)C)CC2)O1 (stereo unspecified)
Activity (Aspergillus niger [1]): Active | Activity (Aspergillus niger [2]): Active | Activity (Aspergillus niger [3]): Active | Activity (Aspergillus niger [4]): Active

Cc1cc(C2CC2)nc(Nc2ccccc2)n1
Activity (Aspergillus niger [2]): Active | Activity (Aspergillus niger [3]): Active

CC[C@H](C)C[C@H](C)CCCCCCCCC(=O)N[C@H]1C[C@@H](O)[C@@H](NCCN)NC(=O)[C@@H]2[C@@H](O)CCN2C(=O)[C@H]([C@H](O)CCN)NC(=O)[C@H]([C@H](O)[C@@H](O)c2ccc(O)cc2)NC(=O)[C@@H]2C[C@@H](O)CN2C(=O)[C@H]([C@@H](C)O)NC1=O [CASPOFUNGIN]
Activity (Aspergillus niger [5]): Active | Activity (Aspergillus niger [6]): Active | fold change (FC) (Aspergillus niger [7]): 3.18 | Activity (Aspergillus niger [8]): 34.5% | fold change (FC) (Aspergillus niger [9]): 2.03 | Activity (Aspergillus niger [10]): Active | Activity (Aspergillus niger [11]): Active | Activity (Aspergillus niger [12]): Active | Activity (Aspergillus niger [13]): Active | Activity (Aspergillus niger [14]): Active | fold change (FC) (Aspergillus niger [15]): 2.32 | fold change (FC) (Aspergillus niger [16]): 3.05 | Activity (Aspergillus niger [17]): Active | fold change (FC) (Aspergillus niger [18]): 2.51 | fold change (FC) (Aspergillus niger [19]): 1.77 | fold change (FC) (Aspergillus niger [20]): 1.64 | Activity (Aspergillus niger [21]): Active | Activity (Aspergillus niger [22]): Active | fold change (FC) (Aspergillus niger [23]): 2.1 | Activity (Aspergillus niger [24]): Active | fold change (FC) (Aspergillus niger [25]): 1.85 | fold change (FC) (Aspergillus niger [26]): 2.4 | Activity (Aspergillus niger [27]): Active | fold change (FC) (Aspergillus niger [28]): 2.32 | Activity (Aspergillus niger [29]): Active | Activity (Aspergillus niger [30]): Active | Activity (Aspergillus niger [31]): 43.7% | Activity (Aspergillus niger [32]): Active | Activity (Aspergillus niger [33]): Active | Activity (Aspergillus niger [34]): Active | fold change (FC) (Aspergillus niger [35]): 2.16 | fold change (FC) (Aspergillus niger [36]): 7.98 | fold change (FC) (Aspergillus niger [37]): 2.58 | fold change (FC) (Aspergillus niger [38]): 1.95 | Activity (Aspergillus niger [39]): Active | Activity (Aspergillus niger [40]): Active | fold change (FC) (Aspergillus niger [41]): 3.08 | Activity (Aspergillus niger [42]): Active | fold change (FC) (Aspergillus niger [43]): 1.77 | fold change (FC) (Aspergillus niger [44]): 2.62 | fold change (FC) (Aspergillus niger [45]): 2.03 | fold change (FC) (Aspergillus niger [46]): 2.03

Reference: ChEMBL document CHEMBL1156509, “Survival in the presence of antifungals: genome-wide expression profiling of Aspergillus niger in response to sublethal concentrations of caspofungin and fenpropimorph” (2007)
